# Measured values reported in ChEMBL document CHEMBL3244273, “Analgesic activity of novel spiro heterocycles. 2-Amino-7-oxa-3-thia-1-azaspiro[5,5]undec-1-enes and related compounds” (J Med Chem, 1978).
# Active and inactive are the calls of the source.
# Tests used:
# Mus musculus [1] = experiment: Analgesic activity in po dosed CF-1 mouse assessed as reduction in phenylquinone-induced writhing responses administered 15 mins prior to phenylquinone challenge; format: functional
# Rattus norvegicus [2] = organism: Rattus norvegicus; experiment: Antiinflammatory activity against mycobacterial adjuvant-induced arthritis in rat; format: functional, organism-based
# Rattus norvegicus [3] = experiment: Analgesic activity against po dosed yeast-induced inflamed foot Sprague-Dawley rat model assessed as increase in pain threshold in inflamed paw measured after 2 hrs; format: functional
# [4] = Acute toxicity in po dosed CF-1S mouse assessed as mortality measured for 5 days; format: organism-based; conditions: in vivo
# Summary of the method: (§1)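 Male and female CF-1S mice (17-25 g) received the compound suspended in gum acacia solution, orally or intraperitoneally, in groups of six to ten per dose level. Mortality was followed for 24 h after ip dosing and for 5 days after oral dosing. LD50 was calculated by the Miller-Tainter method.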
# Rattus norvegicus [5] = experiment: Analgesic activity in po dosed Sprague-Dawley rat by tail flick assay; format: functional
# [6] = Acute toxicity in ip dosed CF-1S mouse assessed as mortality measured for 24 hrs; format: organism-based; conditions: in vivo; summary of the method: as §1
# [7] = Retardation factor of the compound using benzene-ethyl acetate at ratio of 1:1 as solvent system by thin layer chromatography; format: physicochemical
# Mus musculus [8] = experiment: Analgesic activity in CF-1 mouse assessed as reduction in phenylquinone-induced writhing responses at 200 mg/kg, po administered 15 mins prior to phenylquinone challenge; format: functional
# Summary of the method: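 Fifteen min later they received 0.25 mL ip of 0.02% 2-phenyl-1,4-benzoquinone in 19:1 water-ethanol. Writhes were counted for 5 min starting 10 min after the injection, and % protection was calculated versus vehicle controls.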
# [9] = Mus musculus, CF-1, po, read-out: ED50
# [10] = Rattus norvegicus, Sprague-Dawley, po, 2 h, read-out: ED50
smiles,measurement,setting,value
O=C(/N=C1\NC2(CCCCO2)CCS1)c1ccccc1 (centres undefined),ED50,Mus musculus [1]; [9],5 mg/kg
same,Activity,Rattus norvegicus [2],inactive
same,ED50,Rattus norvegicus [3]; [10],2.6 mg/kg
Cc1ccc(C(=O)/N=C2\NC3(CCCCO3)CCS2)cc1 (centres undefined),ED50,Mus musculus [1]; [9],60 mg/kg
same,Activity,Rattus norvegicus [2],inactive
same,LD50 at 120 h,[4],1120 mg/kg
same,ED50,Rattus norvegicus [3]; [10],0.9 mg/kg
same,ED50,Rattus norvegicus [5],> 25 mg/kg
same,LD50 at 24 h,[6],> 400 mg/kg
O=C(/N=C1\NC2(CCCCO2)CCS1)c1ccc(Br)cc1 (centres undefined),ED50,Mus musculus [1]; [9],> 200 mg/kg
same,Activity,Rattus norvegicus [2],inactive
same,ED50,Rattus norvegicus [3]; [10],3.2 mg/kg
O=C(/N=C1\NC2(CCCCO2)CCS1)c1ccco1 (centres undefined),ED50,Mus musculus [1]; [9],42 mg/kg
same,Activity,Rattus norvegicus [2],inactive
Cl.O=C(/C=C/c1ccccc1)/N=C1\NC2(CCCCO2)CCS1 (centres undefined),ED50,Mus musculus [1]; [9],17 mg/kg
same,Activity,Rattus norvegicus [2],inactive
same,ED50,Rattus norvegicus [3]; [10],2.5 mg/kg
COc1ccc(C(=O)/N=C2\NC3(CCCCO3)CCS2)cc1 (centres undefined),ED50,Mus musculus [1]; [9],62 mg/kg
same,Activity,Rattus norvegicus [2],inactive
same,ED50,Rattus norvegicus [3]; [10],6 mg/kg
"O=C(/N=C1\NC2(CCCCO2)CCS1)c1ccc(F)cc1 (single isomer, unassigned; (+)) [listing 1 of 2 here]",Activity,Rattus norvegicus [2],inactive
COc1cccc(OC)c1C(=O)/N=C1\NC2(CCCCO2)CCS1 (centres undefined),ED50,Mus musculus [1]; [9],> 200 mg/kg
same,Activity,Rattus norvegicus [2],inactive
same,ED50,Rattus norvegicus [3]; [10],> 200 mg/kg
CCC(=O)O[C@](Cc1ccccc1)(c1ccccc1)[C@H](C)CN(C)C [PROPOXYPHENE],ED50,Mus musculus [1]; [9],48 mg/kg
same,ED50,Rattus norvegicus [3]; [10],60 mg/kg
NC1=NC2(CCCC(c3ccccc3)O2)CCS1.O=C(O)/C=C\C(=O)O (centres undefined),ED50,Mus musculus [1]; [9],64 mg/kg
same,ED50,Rattus norvegicus [3]; [10],> 200 mg/kg
c1ccc(/N=C2\NC3(CCCCO3)CCS2)cc1 (racemic),Rf,[7],0.45
same,ED50,Mus musculus [1]; [9],> 200 mg/kg
same,ED50,Rattus norvegicus [3]; [10],> 100 mg/kg
N#Cc1ccc(C(=O)/N=C2\NC3(CCCCO3)CCS2)cc1 (centres undefined),ED50,Mus musculus [1]; [9],60 mg/kg
same,Activity,Rattus norvegicus [2],inactive
same,ED50,Rattus norvegicus [3]; [10],1 mg/kg
CC1CCCC2(CCSC(N)=N2)O1.O=C(O)/C=C\C(=O)O (centres undefined),ED50,Mus musculus [1]; [9],25 mg/kg
same,ED50,Rattus norvegicus [3]; [10],3.2 mg/kg
Cl.O=C(/N=C1\NC2(CCCO2)CCS1)c1ccc(F)cc1 (centres undefined),ED50,Mus musculus [1]; [9],14.8 mg/kg
same,Activity,Rattus norvegicus [2],inactive
same,ED50,Rattus norvegicus [3]; [10],2 mg/kg
CC(=O)N(Cc1ccccc1)C1=NC2(CCCCO2)CCS1 (centres undefined),Rf,[7],0.37
COc1ccc(C(=O)/N=C2\NC3(CCCCO3)CCS2)cc1OC (centres undefined),ED50,Mus musculus [1]; [9],200 mg/kg
same,inhibition in vivo at 200 mg/kg,Mus musculus [8],-75%
same,Activity,Rattus norvegicus [2],inactive
same,ED50,Rattus norvegicus [3]; [10],4.5 mg/kg
CNC1=NC2(CCCCO2)CCS1 (racemic),ED50,Mus musculus [1]; [9],52 mg/kg
same,Activity,Rattus norvegicus [2],inactive
same,ED50,Rattus norvegicus [3]; [10],21 mg/kg
O=C(/N=C1\NC2(CCCCC2)CCS1)c1ccc(F)cc1,ED50,Mus musculus [1]; [9],> 200 mg/kg
same,Activity,Rattus norvegicus [2],inactive
same,ED50,Rattus norvegicus [3]; [10],> 100 mg/kg
O=C(/N=C1\SCCCN1C(=O)c1ccc(F)cc1)c1ccc(F)cc1,Rf,[7],0.5
NC1=NC2(CCCO2)CCS1.O=C(O)/C=C\C(=O)O (racemic),ED50,Mus musculus [1]; [9],15 mg/kg
same,Activity,Rattus norvegicus [2],inactive
same,ED50,Rattus norvegicus [3]; [10],4 mg/kg
O=C(/N=C1\NC2(CCCCO2)CCS1)c1ccc(Cl)cc1 (centres undefined),ED50,Mus musculus [1]; [9],1.1 mg/kg
same,Activity,Rattus norvegicus [2],inactive
same,ED50,Rattus norvegicus [3]; [10],2.4 mg/kg
CN1CC[C@]23c4c5ccc(O)c4O[C@H]2[C@@H](O)C=C[C@H]3[C@H]1C5.CN1CC[C@]23c4c5ccc(O)c4O[C@H]2[C@@H](O)C=C[C@H]3[C@H]1C5.O=S(=O)(O)O,ED50,Mus musculus [1]; [9],4.8 mg/kg
same,ED50,Rattus norvegicus [3]; [10],25 mg/kg
same,ED50,Rattus norvegicus [5],29.3 mg/kg
CC1(C(=O)/N=C2\NC3(CCCCO3)CCS2)CCCCC1 (centres undefined),ED50,Mus musculus [1]; [9],> 200 mg/kg
same,Activity,Rattus norvegicus [2],inactive
same,ED50,Rattus norvegicus [3]; [10],16 mg/kg
O=C(/N=C1\NC2(CCCCO2)CCS1)Nc1ccccc1 (racemic),ED50,Mus musculus [1]; [9],> 200 mg/kg
same,ED50,Rattus norvegicus [3]; [10],> 200 mg/kg
S=C(/N=C1\NC2(CCCCO2)CCS1)Nc1ccccc1 (racemic),ED50,Mus musculus [1]; [9],200 mg/kg
same,inhibition in vivo at 200 mg/kg,Mus musculus [8],-48%
same,Activity,Rattus norvegicus [2],inactive
same,ED50,Rattus norvegicus [3]; [10],> 200 mg/kg
O=C(/N=C1\NCCCS1)c1ccc(F)cc1,Rf,[7],0.36
same,ED50,Mus musculus [1]; [9],> 100 mg/kg
same,Activity,Rattus norvegicus [2],inactive
same,ED50,Rattus norvegicus [3]; [10],> 200 mg/kg
O=C(/N=C1\NC2(CCCCO2)CCS1)c1cccs1 (centres undefined),ED50,Mus musculus [1]; [9],48 mg/kg
same,Activity,Rattus norvegicus [2],inactive
same,ED50,Rattus norvegicus [3]; [10],3.8 mg/kg
O=C(/N=C1\NC2(CCCCO2)CCS1)c1cccc([N+](=O)[O-])c1 (centres undefined),ED50,Mus musculus [1]; [9],> 200 mg/kg
same,Activity,Rattus norvegicus [2],inactive
same,ED50,Rattus norvegicus [3]; [10],8.2 mg/kg
O=C(/N=C1\NC2(CCCCO2)CCS1)c1cccc(C(F)(F)F)c1 (centres undefined),ED50,Mus musculus [1]; [9],> 200 mg/kg
same,Activity,Rattus norvegicus [2],inactive
same,ED50,Rattus norvegicus [3]; [10],11 mg/kg
O=C(/N=C1\NC2(CCCCO2)CCS1)C12CC3CC(CC(C3)C1)C2 (centres undefined),ED50,Mus musculus [1]; [9],> 200 mg/kg
same,Activity,Rattus norvegicus [2],inactive
same,ED50,Rattus norvegicus [3]; [10],14 mg/kg
CCCCC1C(=O)N(c2ccccc2)N(c2ccccc2)C1=O [PHENYLBUTAZONE],ED50,Mus musculus [1]; [9],45 mg/kg
same,ED50,Rattus norvegicus [3]; [10],25 mg/kg
Cc1cc(C)c(C(=O)/N=C2\NC3(CCCCO3)CCS2)c(C)c1 (centres undefined),ED50,Mus musculus [1]; [9],> 200 mg/kg
same,Activity,Rattus norvegicus [2],inactive
same,ED50,Rattus norvegicus [3]; [10],> 200 mg/kg
COc1ccc2c(c1)c(CC(=O)O)c(C)n2C(=O)c1ccc(Cl)cc1 [INDOMETHACIN],ED50,Mus musculus [1]; [9],8.8 mg/kg
same,ED50,Rattus norvegicus [3]; [10],1.2 mg/kg
COc1ccc2c3c1O[C@H]1[C@@H](O)C=C[C@H]4[C@@H](C2)N(C)CC[C@@]341.COc1ccc2c3c1O[C@H]1[C@@H](O)C=C[C@H]4[C@@H](C2)N(C)CC[C@@]341.O.O=P(O)(O)O.O=P(O)(O)O [CODEINE PHOSPHATE],ED50,Mus musculus [1]; [9],18 mg/kg
same,ED50,Rattus norvegicus [3]; [10],40 mg/kg
NC1=NC2(CCCCC2)CCS1.O=C(O)/C=C\C(=O)O,ED50,Mus musculus [1]; [9],6.6 mg/kg
same,Activity,Rattus norvegicus [2],inactive
same,ED50,Rattus norvegicus [3]; [10],19 mg/kg
same,ED50,Rattus norvegicus [5],> 50 mg/kg
O=C(/N=C1\NC2(CCCCO2)CCS1)c1ccc([N+](=O)[O-])cc1 (centres undefined),ED50,Mus musculus [1]; [9],28 mg/kg
same,Activity,Rattus norvegicus [2],inactive
same,ED50,Rattus norvegicus [3]; [10],0.9 mg/kg
O=C(/N=C1\NC2(CCCCO2)CCS1)c1ccccc1O (centres undefined),ED50,Mus musculus [1]; [9],> 200 mg/kg
same,Activity,Rattus norvegicus [2],inactive
same,ED50,Rattus norvegicus [3]; [10],> 200 mg/kg
NC1=NC2(CCCCO2)CCC1.O=C(O)/C=C\C(=O)O (racemic),ED50,Mus musculus [1]; [9],> 200 mg/kg
same,ED50,Rattus norvegicus [3]; [10],> 50 mg/kg
CC(=O)/N=C1\NC2(CCCCO2)CCS1 (centres undefined),ED50,Mus musculus [1]; [9],3.1 mg/kg
same,Activity,Rattus norvegicus [2],inactive
same,ED50,Rattus norvegicus [3]; [10],1.9 mg/kg
O=C(/N=C1\NC2(CCCCO2)CCS1)c1ccc(F)cc1 (stereo in doubt; 33) [listing 1 of 2 here],Activity,Rattus norvegicus [2],inactive
O=C(/N=C1\NC2(CCCCO2)CCS1)c1ccccc1Cl (centres undefined),ED50,Mus musculus [1]; [9],> 200 mg/kg
same,Activity,Rattus norvegicus [2],inactive
CC(=O)Oc1ccccc1C(=O)O [ASPIRIN],ED50,Mus musculus [1]; [9],82 mg/kg
same,ED50,Rattus norvegicus [3]; [10],50 mg/kg
"O=C(/N=C1\NC2(CCCCO2)CCS1)c1ccc(F)cc1 (single isomer, unassigned; (-))",ED50,Mus musculus [1],28 mg/kg
same,ED50,Rattus norvegicus [3]; [10],1.8 mg/kg
O=C(/N=C1\NC2(CCCCO2)CCS1)c1cccc(F)c1 (centres undefined),ED50,Mus musculus [1]; [9],9.2 mg/kg
same,Activity,Rattus norvegicus [2],inactive
same,ED50,Rattus norvegicus [3]; [10],1.3 mg/kg
O=C1c2ccccc2C(=O)N1C1=NC2(CCCCO2)CCS1 (racemic),ED50,Mus musculus [1]; [9],14.8 mg/kg
same,Activity,Rattus norvegicus [2],inactive
same,ED50,Rattus norvegicus [3]; [10],7 mg/kg
CC(C)(C)C(=O)/N=C1\NC2(CCCCO2)CCS1 (centres undefined),ED50,Mus musculus [1]; [9],200 mg/kg
same,inhibition in vivo at 200 mg/kg,Mus musculus [8],-53%
same,Activity,Rattus norvegicus [2],inactive
same,ED50,Rattus norvegicus [3]; [10],29 mg/kg
Cl.c1ccc(C2=NC3(CCCCO3)CCS2)cc1 (racemic),ED50,Mus musculus [1]; [9],> 200 mg/kg
same,ED50,Rattus norvegicus [3]; [10],> 200 mg/kg
COc1cc(C(=O)/N=C2\NC3(CCCCO3)CCS2)cc(OC)c1OC (centres undefined),ED50,Mus musculus [1]; [9],> 200 mg/kg
same,Activity,Rattus norvegicus [2],inactive
same,ED50,Rattus norvegicus [3]; [10],> 200 mg/kg
"O=C(/N=C1\NC2(CCCCO2)CCS1)c1ccc(F)cc1 (single isomer, unassigned; (+)) [listing 2 of 2 here]",ED50,Mus musculus [1],8.8 mg/kg
O=C(/N=C1\NC2(CCCCO2)CCS1)c1cccc2ccccc12 (centres undefined),ED50,Mus musculus [1]; [9],> 200 mg/kg
same,ED50,Rattus norvegicus [3]; [10],28 mg/kg
O=C(/N=C1\NC2(CCCCO2)CCS1)c1ccc(F)cc1 (stereo in doubt; 33) [listing 2 of 2 here],ED50,Mus musculus [1],49 mg/kg
same,LD50 at 120 h,[4],630 mg/kg
same,ED50,Rattus norvegicus [3],2 mg/kg
same,ED50,Rattus norvegicus [5],22.3 mg/kg
same,LD50 at 24 h,[6],1370 mg/kg
